Measurements as given in ChEMBL document CHEMBL3244414, “Structure-activity relationships among the O-acyl derivatives of leucomycin. Correlation of minimal inhibitory concentrations with binding to Escherichia coli ribosomes” (J Med Chem, 1977).
Converted amounts (≈) assume the structure as drawn.

Legend:
Bacillus spizizenii = assay: Antimicrobial activity against Bacillus subtilis ATCC 6633 by agar dilution method; format: functional; conditions: Bacillus spizizenii, ATCC 6633; read-out: MIC
How it was run: (§1)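 Read-out is the minimal inhibitory concentration, found by agar dilution against the named strain.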

Staphylococcus aureus = assay: Antimicrobial activity against Staphylococcus aureus ATCC 6538P by agar dilution method; format: functional; conditions: Staphylococcus aureus, ATCC 6538P; read-out: MIC; how it was run: as §1
Klebsiella pneumoniae = assay: Antimicrobial activity against Klebsiella pneumoniae ATCC 10031 by agar dilution method; format: functional; conditions: Klebsiella pneumoniae, ATCC 10031; read-out: MIC; how it was run: as §1
[1] = biological target: Bacterial 70S ribosome (Bacteria) (UniProt P0A7V0+P60723+P0AG67+P0A7R5+P0A7R9+P0A7S3+P0A7S9+P0AG59+P0ADZ4+P0A7T3+P0AG63+P0A7T7+P0A7U3+P0A7U7+P68679+P0A7V3+P0A7V8+P0A7W1+P02358+P02359+P0A7W7+P0A7X3+P0A7J3+P0A7J7+P0AA10+P0ADY3+P02413+P0ADY7+P0AG44+P0C018+P0A7K6+P0A7L0+P0A7L3+P0AG48+P61175+P0ADZ0+P60624+P68919+P0A7L8+P0A7M2+P0A7M6+P60422+P0AG51+P0A7N1+P0A7M9+P0A7N4+P0A7N9+P0A7P5+P0A7Q1+Q2EEQ2+P0A7Q6+P60438+P62399+P0AG55+P0A7K2); assay: (§2) Displacement of [14C]erythromycin from Escherichia coli ribosomes after 30 mins by scintillation spectrometer analysis
How it was run: (§3)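 NH4Cl-washed E. coli ribosomes with [14C]erythromycin A and varied competitor concentrations in 0.01 M Tris-HCl pH 7.2, 0.1 M KCl, 0.004 M MgCl2, 0.01 M NH4Cl. Incubated 30 min at 24 °C, stopped by dilution in cold Tris/KCl/MgCl2 buffer, membrane-filtered, washed three times, dried, scintillation counted. Reports the concentration giving 50% inhibition of binding.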

Bacterial 70S ribosome = assay: as §2; how it was run: as §3

Row | Compound | MIC (Bacillus spizizenii) | MIC (Staphylococcus aureus) | MIC (Klebsiella pneumoniae) | pK50 [1] | IC50 (Bacterial 70S ribosome)
1 | CCCC(=O)O[C@H]1[C@H](C)O[C@@H](O[C@H]2[C@H](N(C)C)[C@@H](OC(=O)CCC(=O)O)[C@H](O[C@H]3[C@@H](CC=O)C[C@@H](C)[C@@H](OC(C)=O)/C=C/C=C/C[C@@H](C)OC(=O)C[C@@H](O)[C@@H]3OC)O[C@@H]2C)C[C@@]1(C)O | 1.6 µg/mL (≈ 1.75 µM) | 1.6 µg/mL (≈ 1.75 µM) | 25 µg/mL (≈ 27.4 µM) | 5.5 | 3.3 µM
2 | CCC(=O)O[C@H]1[C@H](C)O[C@@H](O[C@H]2[C@H](N(C)C)[C@@H](O)[C@H](O[C@H]3[C@@H](CC=O)C[C@@H](C)[C@@H](O)/C=C/C=C/C[C@@H](C)OC(=O)C[C@@H](OC(C)=O)[C@@H]3OC)O[C@@H]2C)C[C@@]1(C)O | 3.1 µg/mL (≈ 3.88 µM) | 1.6 µg/mL (≈ 2 µM) | 50 µg/mL (≈ 62.5 µM) | 5.7 | 1.9 µM
3 | CCCC(=O)O[C@H]1[C@H](C)O[C@@H](O[C@H]2[C@H](N(C)C)[C@@H](O)[C@H](O[C@H]3[C@@H](CC=O)C[C@@H](C)[C@@H](OC(=O)CC)/C=C/C=C/C[C@@H](C)OC(=O)C[C@@H](O)[C@@H]3OC)O[C@@H]2C)C[C@@]1(C)O | 0.8 µg/mL (≈ 0.966 µM) | 1.6 µg/mL (≈ 1.93 µM) | 50 µg/mL (≈ 60.4 µM) | 5.8 | 1.7 µM
4 | CCCC(=O)O[C@H]1[C@H](C)O[C@@H](O[C@H]2[C@H](N(C)C)[C@@H](OC(=O)CCCC(=O)O)[C@H](O[C@H]3[C@@H](CC=O)C[C@@H](C)[C@@H](O)/C=C/C=C/C[C@@H](C)OC(=O)C[C@@H](O)[C@@H]3OC)O[C@@H]2C)C[C@@]1(C)O | 0.8 µg/mL (≈ 0.903 µM) | 0.8 µg/mL (≈ 0.903 µM) | 25 µg/mL (≈ 28.2 µM) | 5 | 9.3 µM
5 | CO[C@@H]1[C@@H](O[C@@H]2O[C@H](C)[C@@H](O[C@H]3C[C@@](C)(O)[C@@H](OC(=O)CC(C)C)[C@H](C)O3)[C@H](N(C)C)[C@H]2OC(=O)CCC(=O)O)[C@@H](CC=O)C[C@@H](C)[C@@H](O)/C=C/C=C/C[C@@H](C)OC(=O)C[C@H]1OC(C)=O | 1.6 µg/mL (≈ 1.72 µM) | 1.6 µg/mL (≈ 1.72 µM) | 25 µg/mL (≈ 26.9 µM) | 5.5 | 3.5 µM
6 | CO[C@@H]1[C@@H](O[C@@H]2O[C@H](C)[C@@H](O[C@H]3C[C@@](C)(O)[C@@H](OC(=O)CC(C)C)[C@H](C)O3)[C@H](N(C)C)[C@H]2O)[C@@H](CC=O)C[C@@H](C)[C@@H](OC(=O)CCl)/C=C/C=C/C[C@@H](C)OC(=O)C[C@H]1OC(C)=O | 0.4 µg/mL (≈ 0.442 µM) | 0.8 µg/mL (≈ 0.884 µM) | 50 µg/mL (≈ 55.3 µM) | 5.8 | 1.7 µM
7 | CCCC(=O)O[C@H]1[C@H](C)O[C@@H](O[C@H]2[C@H](N(C)C)[C@@H](O)[C@H](O[C@H]3[C@@H](CC=O)C[C@@H](C)[C@@H](OC(=O)C(Cl)Cl)/C=C/C=C/C[C@@H](C)OC(=O)C[C@@H](O)[C@@H]3OC)O[C@@H]2C)C[C@@]1(C)O | 1.6 µg/mL (≈ 1.81 µM) | 1.6 µg/mL (≈ 1.81 µM) | 25 µg/mL (≈ 28.3 µM) | 5.9 | 1.3 µM
8 | CO[C@@H]1[C@@H](O[C@@H]2O[C@H](C)[C@@H](O[C@H]3C[C@@](C)(O)[C@@H](OC(=O)CC(C)C)[C@H](C)O3)[C@H](N(C)C)[C@H]2O)[C@@H](CC=O)C[C@@H](C)[C@@H](O)/C=C/C=C/C[C@@H](C)OC(=O)C[C@H]1OC(C)=O [JOSAMYCIN] | 0.4 µg/mL (≈ 0.483 µM) | 1.6 µg/mL (≈ 1.93 µM) | 25 µg/mL (≈ 30.2 µM) | 5.9 | 1.2 µM
9 | CCCC(=O)O[C@H]1[C@H](C)O[C@@H](O[C@H]2[C@H](N(C)C)[C@@H](O)[C@H](O[C@H]3[C@@H](CC=O)C[C@@H](C)[C@@H](O)/C=C/C=C/C[C@@H](C)OC(=O)C[C@@H](OC(C)=O)[C@@H]3OC)O[C@@H]2C)C[C@@]1(C)O | 1.6 µg/mL (≈ 1.97 µM) | 0.8 µg/mL (≈ 0.983 µM) | 50 µg/mL (≈ 61.4 µM) | 5.9 | 1.2 µM
10 | CO[C@@H]1[C@@H](O[C@@H]2O[C@H](C)[C@@H](O[C@H]3C[C@@](C)(O)[C@@H](O)[C@H](C)O3)[C@H](N(C)C)[C@H]2O)[C@@H](CC=O)C[C@@H](C)[C@@H](OC(C)=O)/C=C/C=C/C[C@@H](C)OC(=O)C[C@H]1OC(C)=O | 1.6 µg/mL (≈ 2.04 µM) | 3.1 µg/mL (≈ 3.94 µM) | 50 µg/mL (≈ 63.6 µM) | 5.2 | 6.3 µM
11 | CCCC(=O)O[C@H]1[C@H](C)O[C@@H](O[C@H]2[C@H](N(C)C)[C@@H](OC(=O)CCC(=O)O)[C@H](O[C@H]3[C@@H](CC=O)C[C@@H](C)[C@@H](OC(=O)CCC(=O)O)/C=C/C=C/C[C@@H](C)OC(=O)C[C@@H](O)[C@@H]3OC)O[C@@H]2C)C[C@@]1(C)O | 3.1 µg/mL (≈ 3.19 µM) | 6.3 µg/mL (≈ 6.48 µM) | 50 µg/mL (≈ 51.4 µM) | 5.6 | 2.8 µM
